# SR-BI DiI inh = mouse SR-BI HDL lipid transfer inhibition | inhibition, % at 12.5 µM | 320,000 tested, 0.96% active | Q61009 | AID 488896 | ldlA[mSR-BI] CHO cells, DiI-HDL uptake fluorescence, 3 h;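 active = mean replicate inhibition of at least 70% and a set share of replicates each scoring 70 or more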;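 note: 0% = median of neutral control wells and 100% = median of positive control wells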
# SR-BI uptake up = SR-BI HDL lipid transfer activation. CHO ldlA[mSR-BI] cells, DiI-HDL uptake fluorescence, 3 h; 100 = double the neutral-control signal. activation, % at 12.5 µM. 320,000 tested, 0.096% active;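 active = mean replicate activation of at least 60% and every replicate at or above 60%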;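 note: 0% = median plate neutral-control signal and 100% = twice that signal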
#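 Material: SR-BI-overexpressing, LDLR-lacking CHO cells; schedule: compound exposure 3 h, 37 °C; reagent: DiI-labelled HDL at 10 µg/mL final; technique: bottom-read fluorescence, 550/595 nm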
# ATG4B inhibitor = ATG4B (human) cysteine protease inhibition. ATG4B cleavage of LC3-PLA2, NBD-HPC fluorescence, 1 h. inhibition, % at 8.33 µM. 340,000 tested, 0.51% active. AID 504462; in the data active = inhibition above about 40%
# Target sequence (Q9Y4P1 whole entry, looked up): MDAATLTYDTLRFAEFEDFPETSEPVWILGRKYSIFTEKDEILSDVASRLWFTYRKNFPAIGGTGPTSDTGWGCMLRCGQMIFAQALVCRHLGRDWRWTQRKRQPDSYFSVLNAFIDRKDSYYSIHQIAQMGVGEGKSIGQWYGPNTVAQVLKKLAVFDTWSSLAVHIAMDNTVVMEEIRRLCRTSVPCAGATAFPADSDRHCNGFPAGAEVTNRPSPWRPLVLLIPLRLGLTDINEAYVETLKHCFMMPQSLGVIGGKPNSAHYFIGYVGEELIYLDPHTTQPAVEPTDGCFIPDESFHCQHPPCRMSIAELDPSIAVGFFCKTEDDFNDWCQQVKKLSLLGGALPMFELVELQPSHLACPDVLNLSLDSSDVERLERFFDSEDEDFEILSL
# CAL PDZ FP-1 = blocks peptide binding to human CAL PDZ domain; Q9HD26; purified CAL PDZ, TMR-peptide fluorescence polarization, 1 h; inhibition, % at 20 µM; 330,000 tested, 0.02% active; AID 504414;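 active = highest replicate inhibition of at least 40%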;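 note: plate controls were DMSO neutral control wells for no effect and unlabeled competitor peptide control wells for full effect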
#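 Assay system – tagged CAL PDZ protein CerCALP, purified · Timing – 1 h at RT · Compound – single point, 20 µM · Measured by – fluorescence polarization from S- and P-plane intensities, G-factor corrected · Evaluation – inhibition from polarization loss · Probe or stimulus – TMR reporter peptide T*-PRC34 · Buffer or medium – pH 7.4 phosphate-saline buffer, reducing agent, detergent, IgG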
# CAL PDZ FP-2 = inhibitors of human CAL PDZ peptide binding | 300,000 tested, 0.92% active | Q9HD26 | inhibition, % at 24.9 µM | AID 602252 | purified CAL PDZ, TMR-peptide fluorescence polarization, 1 h;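 active = mean inhibition of at least 30% with at least half of replicates also reaching 30%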;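 note: 0% = DMSO neutral control and 100% = excess unlabeled competitor peptide PRC23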
# Starred values were filed as active, the others as inactive; nt = not tested or not shown. A selection: hits, their analogues and other compounds. The true share with any hit is near 2.3%.
SMILES,SR-BI DiI inh,SR-BI uptake up,ATG4B inhibitor,CAL PDZ FP-1,CAL PDZ FP-2
CC(C)Oc1cccc(C(=O)C2CCCN(Cc3ccon3)C2)c1 (stereo unspecified),-0.2,0.2,-11.4,-0.7,65.1*
O=C1NC(=O)C(=Cc2ccc(-c3ccccc3[N+](=O)[O-])o2)C(=O)N1,76.8*,-76.8,5.2,-4.5,-14.7
CC1=C(O)C(=O)C=C2C1=CC=C1C2(C)CCC2(C)C3CC(C)(C(=O)O)CCC3(C)CCC12C (stereo unspecified),37.1,-37.1,25.4,-0.1,-5.1
O=C(N/N=C/c1c(O)n(C2CCCCC2)c(=S)[nH]c1=O)c1ccccc1O,129.8*,-129.8,-3.5,-2.1,-2.7
CC(C)(C)C(=O)O[C@H]1CC[C@@]2(C)C(=CC(=O)C3C2CC[C@]2(C)C(=O)CCC32)C1 (stereo partly specified),15.3,-15.3,-4.2,-0.4,84.9*
O=C(c1cc2cc(Br)ccc2[nH]1)N1CCC2(CC1)OCCO2,-424.3,424.3*,-1.9,0.3,-3.3
C#C[C@]1(O)CCC2C3C(=O)C=C4C(Cl)=CCC[C@]4(C)C3CC[C@@]21C (stereo partly specified),8.4,-8.4,0.4,-0.7,3.4
C=C(C)CC1(CC)C(=O)NC(=S)NC1=O,nt,nt,-1.8,nt,nt
CC(=O)N1CCCSC1=Nc1ccccc1,-27.1,27.1,-11.2,-0.7,57.9*
CC(C)c1ccc(-n2c(O)c(/C=N/NC(=O)c3ccccc3O)c(=O)[nH]c2=S)cc1,106.9*,-106.9,-1.2,0.4,4.6
Cc1nc2ccccc2c(=O)n1/N=C/c1cc(Br)cc(Br)c1O,85.4*,-85.4,23.2,-0.3,-1.1
Cn1ncnc2c(=O)n(C)c(=O)nc1-2,-2.6,2.6,86.2*,-3.5,-3.4
Cc1c(C)c2ccc(OCC(=O)N3CCC(C(=O)O)(c4ccccc4)CC3)cc2oc1=O,2.5,-2.5,-13.7,-0.2,40.8*
CCCCNC(=S)N1CCn2cccc2C1c1cccnc1 (stereo unspecified),nt,nt,0.6,0.2,0.9
Cc1c(NS(=O)(=O)c2ccccc2)ccc([N+](=O)[O-])c1Cl,-17.1,17.1,8.3,-2.3,nt
O=[N+]([O-])c1oc2ccc3ccccc3c2c1CCO,-12.6,12.6,6.2,-0.7,-6.4
CCC1([N+](=O)[O-])COP(N)(=O)OC1 (stereo unspecified),-12.2,12.2,-1.4,0.4,-9.0
CC(=O)O[C@H]1CC[C@@]2(C)C(=CC(=O)C3C2CC[C@@]2(C)C3C[C@H](OC(C)=O)[C@@H]2OC(C)=O)C1 (stereo partly specified),-65.7,65.7*,-4.4,-0.8,-6.0
CC(C)CC1(CCc2ccccc2)C(=O)NC(=O)NC1=O,-41.5,41.5,-11.1,-0.7,0.1
CCN(CC)C(=O)c1ccc(NC(=O)CCCSc2ccccc2)cc1,12.6,-12.6,9.6,-0.8,80.2*
CSc1ncc(CN2CCCC(C(=O)c3cccc(Cl)c3)C2)cn1 (stereo unspecified),-9.5,9.5,-11.6,-0.5,47.9*
CN(C)C1=NC(N(C)C)=NP(N(C)C)(N(C)C)=N1,-15.4,15.4,2.5,-1.5,35.1*
O=C1NC(=O)C(Nc2ccccc2)C(=O)N1,7.4,-7.4,-2.8,-1.8,-4.7
CCOc1ccc(N2C(=O)/C(=C\c3cccs3)C(=O)NC2=S)cc1,nt,nt,3.6,nt,nt
Cc1ccc(Cn2cc(C=O)c(-c3ccc(F)cc3)n2)cc1,-4.4,4.4,9.8,-1.9,-3.3
Clc1ccc(C(Cl)(Cl)Cl)c(Cl)c1,-8.4,8.4,0.9,-0.3,70.5*
CCOc1ccc(N2C(=O)/C(=C/c3ccco3)C(=O)NC2=S)cc1,-10.2,10.2,80.8*,6.0,15.5
Nc1ccc(-c2ccc(N)cc2)cc1,10.3,-10.3,0.6,0.9,1.3
CCn1c(=O)n(CC)c2cc([N+](=O)[O-])c(N3CCNCC3)cc21,35.7,-35.7,-7.7,13.3,69.1*
CC(=O)O[C@H]1CC[C@@]2(C)C(=CC[C@@H]3[C@@H]2CC[C@]2(C)C(=O)CC[C@@H]32)C1,-33.2,33.2,-3.6,-0.9,1.0
